This is a sample that favours compounds with a hit; in the whole collection about 2.2% have one here.
ARFGAP1 inhibitor = inhibitors of rat ARFGAP1 GAP activity, primary screen, biochemical, fluorescence polarization, GDP tracer; ADP-ribosylation factor GTPase-activating protein 1 (Rattus norvegicus), Q62848; Arfgap1-stimulated ARF1 GTP hydrolysis, GDP FP detection; inhibition, % at 16.5 µM; hit rate 0.26% among 360,000;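 active = inhibition above a per-plate limit, mean inhibition of low control wells plus 3 SD, cut at about 25% in these data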
Target sequence (Q62848 1-136 limits assumed): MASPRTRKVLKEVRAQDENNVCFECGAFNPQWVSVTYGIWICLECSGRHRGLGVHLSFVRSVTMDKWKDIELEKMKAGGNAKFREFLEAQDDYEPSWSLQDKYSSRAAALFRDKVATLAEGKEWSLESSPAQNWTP
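Material: rat Arfgap1 GAP domain (His6, aa 1-136), purified enzyme. Also added: human ARF1(Δ1-17)-GTP substrate. Compound dosing: 16.5 µM single point, 1.26% DMSO. Timing: enzyme reaction 120 min at 25 °C after 20 min preincubation. Signal: GDP detection by fluorescence polarization. Read-out basis: percent inhibition of GAP-stimulated GDP formation, scaled between DMSO and no-Arfgap1 medians.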
NadD block = inhibitors of S. aureus NadD, primary screen, biochemical, colorimetric, uHTS | inhibition, % at 20 µM | Nicotinate-nucleotide adenylyltransferase NadD (Staphylococcus aureus N315) | hit rate 0.78% among 360,000 | purified NadD enzyme, colorimetric absorbance read-out; in the data active = inhibition above about 26%
ASAP1 inh = inhibitors of human ASAP1 ArfGAP activity, primary screen, biochemical, fluorescence polarization. Arf-GAP with SH3 domain, ANK repeat and PH domain-containing protein 1 (Homo sapiens), …. ASAP1-stimulated ARF1 GTP hydrolysis, GDP FP detection. inhibition, % at 16.5 µM. hit rate 0.19% among 360,000. AID 624377, 2012; in the data active = inhibition above about 25%
Target sequence (Q9ULH1 325-724 limits assumed): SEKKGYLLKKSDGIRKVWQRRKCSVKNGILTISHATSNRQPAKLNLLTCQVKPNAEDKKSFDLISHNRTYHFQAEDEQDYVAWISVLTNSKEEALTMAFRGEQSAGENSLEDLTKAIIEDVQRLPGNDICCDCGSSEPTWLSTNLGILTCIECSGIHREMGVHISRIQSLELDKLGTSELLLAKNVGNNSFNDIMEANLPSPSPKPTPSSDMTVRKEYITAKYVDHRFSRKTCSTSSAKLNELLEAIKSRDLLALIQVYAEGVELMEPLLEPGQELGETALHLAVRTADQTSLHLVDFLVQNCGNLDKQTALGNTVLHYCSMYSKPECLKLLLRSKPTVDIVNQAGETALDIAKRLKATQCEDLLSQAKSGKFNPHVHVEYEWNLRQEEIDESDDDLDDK
rCAG RNA binder = binders of r(CAG) RNA repeats, primary screen, biochemical, fluorescence; r(CAG) RNA repeat, TO-PRO-1 dye displacement fluorescence; inhibition, % at 3 µM; hit rate 1.3% among 370,000; AID 651821, 2012;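 active = inhibition above the plate cutoff, the mean of all test compounds on that plate plus 3 SD, cut at about 35% in these data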;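 also: higher means more dye released from RNA so lower well fluorescence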
rCAG bind conf = small molecules binding CAG repeat RNA – biochemical, fluorescence, confirmation; r(CAG) RNA repeat, TO-PRO-1 dye displacement fluorescence; hit rate 70% among 4,300; AID 652065, 2013; inhibition, % at 3 µM; shares compounds with rCAG RNA binder;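 active = inhibition above a per-plate cutoff, the mean inhibition of sample wells plus 3 SD, cut at about 35% in these data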;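 also: loss of TO-PRO-1 fluorescence as compound displaces dye from 1x1 AA loop RNA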
DNA CAG counter = displacement of TO-PRO-1 from CAG DNA duplex, counter-screen for rCAG RNA repeat binder project, biochemical, fluorescence, TO-PRO-1 dye, d(CAG) DNA oligo | shares compounds with rCAG RNA binder | d(CAG) DNA oligo TO-PRO-1 dye displacement | inhibition, % at 3 µM | hit rate 94% among 4,300;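 active = inhibition above its plate's cutoff, the mean test-well inhibition plus 3 SD, cut at about 4.8% in these data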;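 also: hits displace the dye from DNA and so lower well fluorescence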
DNA CAG DR = inhibitors of DNA CAG/GTC TO-PRO-1 complex, dose response, counter-screen for rCAG RNA repeat binder project, biochemical, fluorescence, TO-PRO-1 dye; shares compounds with rCAG RNA binder; DNA CAG/GTC duplex TO-PRO-1 dye displacement fluorescence; IC50, µM; hit rate 20% among 250; AID 686960, 2013; in the data active = IC50 below about 10 µM
Of the large screens only hits and unclear results are named; the others gave an inactive call (follow-up assays come after a bar, where shown); ! = not active in a repeat.

COc1cc(/C=C2/C(=O)NN(c3ccc(Cl)c(Cl)c3)C2=O)cc([N+](=O)[O-])c1O	rCAG RNA binder 99 | rCAG bind conf 66 | DNA CAG counter 23
CCc1ccc([C@H]2C(C(=O)O)=C[C@@H](C(C)(C)C)N2S(=O)(=O)c2ccc(C)cc2)cc1	rCAG RNA binder 51.6 | rCAG bind conf 49.2 | DNA CAG counter 17.8
Cc1ccc(S(=O)(=O)N2Cc3ccccc3CC2C(N)=O)cc1 (stereo not drawn)	none
COC(=O)c1sccc1NC(=O)CSc1ccccc1NS(=O)(=O)c1ccc(Br)cc1	rCAG RNA binder 46 | rCAG bind conf 50 | DNA CAG counter 15
O=C(CN1C(=O)S/C(=C\C=C\c2ccccc2)C1=O)Nc1ccccc1C(=O)O	rCAG RNA binder 77.1 | rCAG bind conf 84.0 | DNA CAG counter 52.1
N#C/C(=N\Nc1cccc(C(F)(F)F)c1)C(=O)c1ccsc1	rCAG RNA binder 76 | rCAG bind conf 56 | DNA CAG counter 18
Nc1ccc(S(=O)(=O)Nc2nccs2)cc1N=Nc1ccccc1[N+](=O)[O-]	rCAG RNA binder 67.5 | rCAG bind conf 81.1 | DNA CAG counter 47.9
CC(=O)N1CCN(S(=O)(=O)c2ccc3c(c2)oc(=O)n3C)CC1	none (no result: ARFGAP1 inhibitor, NadD block, ASAP1 inh)
O=C(O)Cn1cc(/C=C2/NC(=O)N(c3ccc(Cl)cc3)C2=O)c2ccccc21	rCAG RNA binder 61 | rCAG bind conf 62 | DNA CAG counter 21
O=C(CSCc1ccccc1)NNC(=S)Nc1cccc(Cl)c1Cl	rCAG RNA binder 58 | rCAG bind conf 65 | DNA CAG counter 26
CC1(C(=O)NS(=O)(=O)c2ccc(Cl)s2)CCN1C(=O)Cc1ccc(Cl)cc1Cl (stereo not drawn)	rCAG RNA binder 40 | rCAG bind conf 40 | DNA CAG counter 11
NS(=O)(=O)c1cccc(NS(=O)(=O)c2ccc(/C=C/C(=O)OCC(=O)c3ccccc3)cc2)c1	rCAG RNA binder 60.0 | rCAG bind conf 54.2 | DNA CAG counter 21.5
Cc1noc(NS(=O)(=O)c2ccc(N/C=C\C(=O)c3ccc(Br)cc3)cc2)c1C	rCAG RNA binder 75 | rCAG bind conf 74 | DNA CAG counter 39
Cc1ccc(-n2c(C)cc(/C=N/Nc3ccc([N+](=O)[O-])cn3)c2C)cc1	none
C=CCN(C(=O)[C@@H](C)[C@@H](O)c1ccc2ccccc2c1)c1ccccc1	none (no result: ARFGAP1 inhibitor, NadD block, ASAP1 inh)
CC1(Oc2ccc(CC#N)cc2)CCN(Cc2ccc(-n3ccnc3)cc2)C1 (stereo not drawn)	none
C=CCNc1cccc2c1S(=O)(=O)N[C@H](C)CO2	none (no result: NadD block)
CC(=O)c1ccc(NC(=O)CN2C(=O)/C(=C/C=C/c3ccccc3)SC2=S)cc1	NadD block 35.9, rCAG RNA binder 38.4 | rCAG bind conf inactive | DNA CAG counter 15.5
O=C(CN1C(=O)S/C(=C\c2ccccc2)C1=O)NCCCn1ccnc1	none
CC(C)(C)OC(=O)N1CCc2onc(-c3ccccc3[N+](=O)[O-])c2C1=O	none (no result: NadD block)
Cc1ccc(S(=O)(=O)NC(=O)c2ccc(-c3ccc(C)c4ccccc34)o2)cc1	rCAG RNA binder 76.8 | rCAG bind conf 72.6 | DNA CAG counter 28.2 | DNA CAG DR 8.4
Cc1ccc(S(=O)(=O)NC(=O)C2(C)CCN2C(=O)CCc2ccc(Cl)cc2Cl)cc1 (stereo not drawn)	rCAG RNA binder 51 | rCAG bind conf inactive | DNA CAG counter 6.0
CN1CCN(c2ccccc2NC(=O)c2ccc(-c3ccc(Br)cc3)o2)CC1	none (no result: ARFGAP1 inhibitor, ASAP1 inh, rCAG RNA binder)
O=C1NC[C@H](CCCCN2C[C@H](Cc3ccc(O)cc3)N(CCc3ccccc3)C(=O)C2=O)N(CCc2ccc(O)cc2)C1=O	none
CCC(CC)C(=O)Nc1cc(OC)c(OC)cc1C(=O)O	none
COc1ccc2c(c1)CN1CN(Cc3ccc(F)cc3)S(=O)(=O)CC21 (stereo not drawn)	none (no result: ARFGAP1 inhibitor, NadD block, ASAP1 inh)
O=c1[nH]c2cc(Br)c(Br)nc2[nH]1	none (no result: ARFGAP1 inhibitor, NadD block, ASAP1 inh)
C[C@H](CCC(=O)O)[C@H]1CC[C@H]2[C@@H]3CC[C@@H]4C[C@H](O)CC[C@]4(C)[C@H]3C[C@H](O)[C@]12C	rCAG RNA binder 36.7! | rCAG bind conf 40.0 | DNA CAG counter 6.7
Nc1nc(-c2ccc(Br)cc2)cs1	none
C[C@H](CCC(=O)O)[C@H]1CC[C@H]2[C@@H]3[C@H](O)C[C@@H]4C[C@H](O)CC[C@]4(C)[C@H]3CC[C@]12C	rCAG RNA binder 37.5 | rCAG bind conf inactive | DNA CAG counter inactive
COC(=O)c1ccc(Cn2ccc3ccc(-c4ccc5ccn(C(=O)c6ccccc6C)c5c4)cc32)cc1	none (no result: ARFGAP1 inhibitor, NadD block, ASAP1 inh)
COc1cc(C)c(/C=C/C(C)=C/C=C/C(C)=C/C(=O)O)c(C)c1C	rCAG RNA binder 47 | rCAG bind conf 54 | DNA CAG counter 17
O=C(O)Cn1c(=O)c2c3c(sc2n(Cc2ccc(Cl)cc2Cl)c1=O)CCCC3	rCAG RNA binder 43.5 | rCAG bind conf 57.7 | DNA CAG counter 18.6
Cc1noc(NS(=O)(=O)c2ccc(N/C=C\C(=O)c3ccc4c(c3)OCO4)cc2)c1C	rCAG RNA binder 44 | rCAG bind conf 43 | DNA CAG counter 14
O=C(O)Cn1cc(/C=N/Nc2ccc([N+](=O)[O-])cn2)c2ccccc21	rCAG RNA binder 37.4 | rCAG bind conf inactive | DNA CAG counter 7.5
COc1ccc(/C=C2\Oc3cc(OCC(=O)N4CCC[C@H]4C(=O)O)ccc3C2=O)cc1OC	none (no result: ARFGAP1 inhibitor, ASAP1 inh, rCAG RNA binder)
Cc1ccc(C(=O)NN2C(=O)/C(=C/c3cn(C)c4ccccc34)SC2=S)cc1	none
CCn1nc(C)cc1-c1nnc(Sc2ncc([N+](=O)[O-])s2)n1C	none
